Experimental findings from ChEMBL document CHEMBL4627246, “Pyroglutamide-Based P2X7 Receptor Antagonists Targeting Inflammatory Bowel Disease” (J Med Chem, 2020) are described below.

For series [1], the target named is T1, P2X purinoceptor 7 (Homo sapiens) (UniProt Q99572).
T1 sequence (whole entry): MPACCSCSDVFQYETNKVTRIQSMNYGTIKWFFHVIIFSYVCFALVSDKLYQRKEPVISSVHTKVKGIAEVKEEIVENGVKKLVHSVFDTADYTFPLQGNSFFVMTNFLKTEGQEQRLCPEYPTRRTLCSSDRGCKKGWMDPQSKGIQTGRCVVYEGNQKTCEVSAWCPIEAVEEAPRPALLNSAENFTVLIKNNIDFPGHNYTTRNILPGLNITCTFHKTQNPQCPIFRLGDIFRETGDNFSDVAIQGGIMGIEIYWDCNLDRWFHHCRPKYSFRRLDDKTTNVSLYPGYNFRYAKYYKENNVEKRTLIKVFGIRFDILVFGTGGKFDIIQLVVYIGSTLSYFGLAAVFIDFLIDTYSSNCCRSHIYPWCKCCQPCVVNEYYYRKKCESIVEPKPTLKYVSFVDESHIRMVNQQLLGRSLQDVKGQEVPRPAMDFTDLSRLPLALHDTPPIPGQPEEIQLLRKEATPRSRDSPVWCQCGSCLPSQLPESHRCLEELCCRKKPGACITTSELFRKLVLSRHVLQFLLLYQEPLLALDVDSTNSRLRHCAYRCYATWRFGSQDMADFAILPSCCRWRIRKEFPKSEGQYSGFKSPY
Briefly: Antagonist activity at P2X7R in human THP1 cells assessed as inhibition of LPS and BzATP-induced IL-1beta expression by measuring increase in proIL-1beta expression in cell supernatant extract at 10^-6 mol/L pretreated with compound followed by LPS/BzATP addition and measured after 6 hrs by Western blot analysis. In kind it is cell-based. Conditions: THP-1.

Series [2] deals with T1, P2X purinoceptor 7 (Homo sapiens). Kind of series: Antagonist activity at P2X7R in human THP1 cells assessed as inhibition of LPS and BzATP-induced mature form of IL-1beta expression in cells supernatant at 10^-6 mol/L pretreated with compound followed by LPS/BzATP addition and measured after 2 to 6 hrs by Western blot analysis. Format: cell-based. Conditions: THP-1.
For series [3] the target is unchanged. Briefly: Antagonist activity at P2X7R in human THP1 cells assessed as inhibition of LPS and BzATP-induced mature form of IL-1beta expression in whole cell extract at 10^-6 mol/L pretreated with compound followed by LPS/BzATP addition and measured after 2 to 6 hrs by Western blot analysis. In kind it is cell-based. Conditions: THP-1.
The target is the same in series [4]. Kind of series: Antagonist activity at P2X7R in human THP1 cells assessed as inhibition of LPS and BzATP-induced cell death at 10^-6 mol/L pretreated with compound followed by LPS/BzATP addition and measured after 4 hrs by sytox green dye based flow cytometry. The following applies: THP-1.
Series [5] has the same target. Briefly: Antagonist activity at P2X7R in human THP1 cells assessed as inhibition of LPS and BzATP-induced cell death at 10^-6 mol/L pretreated with compound followed by LPS/BzATP addition and measured after 6 hrs by sytox green dye based flow cytometry. The following applies: THP-1.
Series [6] has the same target. Kind of series: Antagonist activity at P2X7R in human THP1 cells assessed as inhibition of LPS and BzATP-induced ROS production at 10^-6mol/L pretreated with compound followed by LPS/BzATP addition and measured after 5 hrs by kinetic chemiluminescence based fluorometric analysis. Format: cell-based. The following applies: THP-1. The gist of the method:
(§1)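 Differentiated THP-1 macrophages (10^5 cells, RPMI 1640 + 10% FBS) pretreated with antagonist at 10^-6 mol/L before LPS (10 μmol/L) and BzATP (70 μmol/L), 37 °C, 5% CO2; ROS detected as luminol (50 μM)/horseradish peroxidase (50 μg/mL) chemiluminescence on a fluorometer; H2O2 without cells as positive control.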

The target is the same in series [7]. Briefly: Antagonist activity at P2X7R in human THP1 cells assessed as inhibition of LPS and BzATP-induced ROS production at 10^-6mol/L pretreated with compound followed by LPS/BzATP addition and measured after 6 hrs by kinetic chemiluminescence based fluorometric analysis. In kind it is cell-based. Conditions: THP-1. The gist of the method:
as §1

For series [8], the system named is Mus musculus. Kind of series: Antiinflammatory activity against DSS-induced colitis C57BL/6J mouse model assessed as body weight loss at 2.5 mg/kg, ip administered daily and measured for 15 days relative to placebo-treated control. In kind it is functional. In short, it runs like this: (§2)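 DSS colitis in WT mice: 3.8% DSS in drinking water days 1–5, then tap water for 10 days; compound 2.5 mg/kg given i.p. daily in 10% DMSO/PBS; cohorts of 10 mice per group, placebo as comparator; weight loss and clinical disease score tracked; colon sections at day 14 stained with H&E and histologically scored; data as mean ± SEM.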

For series [9], the system named is Mus musculus. Kind of series: Antiinflammatory activity against DSS-induced colitis C57BL/6J mouse model assessed as reduction in diarrhea at 2.5 mg/kg, ip administered daily and measured for 15 days. Format: functional, organism-based. The gist of the method:
as §2

Series [10] deals with Mus musculus. Kind of series: Antiinflammatory activity against DSS-induced colitis C57BL/6J mouse model assessed as reduction in rectal bleeding at 2.5 mg/kg, ip administered daily and measured for 15 days. Format: functional, organism-based. In short, it runs like this:
as §2

Series [11] deals with Mus musculus. Briefly: Antiinflammatory activity against DSS-induced colitis C57BL/6J mouse model assessed as reduction in DAI score at 2.5 mg/kg, ip administered daily and measured for 15 days. Format: functional. The following applies: 360 h. In short, it runs like this: as §2
The test system of series [12] is Mus musculus. Briefly: Antiinflammatory activity against DSS-induced colitis C57BL/6J mouse model assessed as areas of normal colonic mucosa with straight and larger crypts on muscularis mucosa at 2.5 mg/kg, ip administered daily and measured after day 14 by hematoxylin and eosin staining based microscopic analysis. In kind it is functional, organism-based. The gist of the method:
as §2

The test system of series [13] is Mus musculus. Kind of series: Antiinflammatory activity against DSS-induced colitis C57BL/6J mouse model assessed as decrease in inflammation level in colon at 2.5 mg/kg, ip administered daily and measured after day 14 by hematoxylin and eosin staining based microscopic analysis. The following applies: 336 h. In kind it is functional. The gist of the method: as §2

Series [14] in a line: Drug metabolism in human liver microsomes assessed as metabolite N-[(2,4-dichlorophenyl)methyl]-5-oxo-pyrrolidine-2-carboxamide formation at 0.2 mg/ml incubated for 60 mins by UPLC-MS/MS analysis. Conditions: 1 h. Format: ADME, Microsome. The gist of the method: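 Human liver microsomes (2 mg protein/mL) pre-activated with alamethicin in 0.1 M Tris-HCl/10 mM MgCl₂ pH 7.4, added to dried residue of 0.2 mg/mL compound solution; cofactors UDPGA 5 mM, NADPH 1.3 mM, G6P 3.3 mM, G6PD 0.5 U/mL. 37 °C, 60 min; stopped with methanol plus internal standards. Supernatant analysed by online-extraction UPLC on C18 with Q-TOF MS, ESI+.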

Molecules are shown by their SMILES. Active and inactive are the calls of the source. The calls are words filed in the database; no cut-off is given here.

For the molecule `O=C(NCc1ccc(Cl)cc1Cl)[C@@H]1CCC(=O)N1c1ccsc1`, the inhibition result in series [1], in series [2], in [3], in series [4] and in [6] was “Active” in each case. Besides, the inhibition result in series [5] and in series [7] was “inactive” each time.

For `O=C(NCc1ccc(Cl)cc1Cl)[C@@H]1CCC(=O)N1c1cccs1`, the inhibition result in series [1], in series [2], in [3], in series [4] and in series [6] was “Active” each time. In addition, the inhibition entry in [5] and in series [7] was “inactive” throughout. Also, the Activity in the series with Mus musculus [8] is 50%. Besides, the result in the series on Mus musculus [9], with Mus musculus [10] and in the series with Mus musculus [12] was Active. Besides, the results for the inhibition in vivo at 2.5 mg/kg with Mus musculus [11] and with Mus musculus [13] were 31% and 42 to 50%, respectively. Also, in [14], the Drug metabolism result is “Metabolite_Detected”.
